Results taken from ChEMBL document CHEMBL1143239, “The synthesis of bivalent 2beta-carbomethoxy-3beta-(3,4-dichlorophenyl)-8-heterobicyclo[3.2.1]octanes as probes for proximal binding sites on the dopamine and serotonin transporters” (Bioorg Med Chem, 2008).

Tests used:
[1] = target: Sodium-dependent dopamine transporter (Homo sapiens, UniProt Q01959); assay: Displacement of [3H]WIN-35428 from human DAT expressed in transfected cell membrane; type: cell membranes
Outline: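 Membranes from transfected cells stably expressing hDAT, labelled with [3H]WIN35,428 at 4 nM final, with serial drug dilutions made from DMSO stocks. Buffer Tris.HCl 50 mM, pH 7.4, NaCl 100 mM. Incubated 1 h at 22 °C. Filtered over 0.1% PEI-presoaked GF/B filters and counted. Nonspecific binding defined with 100 μM (-)-cocaine. IC50 reported as mean ± SEM of ≥3 experiments, each in triplicate.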

[2] = target: Sodium-dependent serotonin transporter (Homo sapiens, UniProt P31645); assay: Displacement of [3H]-citalopram from human SERT expressed in HEK293 cell membrane; type: cell membranes
Outline: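 Competition binding on membranes of HEK-293 cells stably expressing SERT cDNA. [3H]citalopram fixed at 1 nM final, with a range of drug concentrations. Buffer Tris.HCl 50 mM, pH 7.4, NaCl 100 mM. Incubation 2 h at 0–4 °C, started by adding membranes. Rapid filtration through PEI-soaked GF/B filters, then scintillation counting. Nonspecific binding defined with 10 μM fluoxetine. IC50 reported as mean ± SEM of ≥3 experiments, each in triplicate.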

Chain of Sodium-dependent dopamine transporter (Q01959 whole entry): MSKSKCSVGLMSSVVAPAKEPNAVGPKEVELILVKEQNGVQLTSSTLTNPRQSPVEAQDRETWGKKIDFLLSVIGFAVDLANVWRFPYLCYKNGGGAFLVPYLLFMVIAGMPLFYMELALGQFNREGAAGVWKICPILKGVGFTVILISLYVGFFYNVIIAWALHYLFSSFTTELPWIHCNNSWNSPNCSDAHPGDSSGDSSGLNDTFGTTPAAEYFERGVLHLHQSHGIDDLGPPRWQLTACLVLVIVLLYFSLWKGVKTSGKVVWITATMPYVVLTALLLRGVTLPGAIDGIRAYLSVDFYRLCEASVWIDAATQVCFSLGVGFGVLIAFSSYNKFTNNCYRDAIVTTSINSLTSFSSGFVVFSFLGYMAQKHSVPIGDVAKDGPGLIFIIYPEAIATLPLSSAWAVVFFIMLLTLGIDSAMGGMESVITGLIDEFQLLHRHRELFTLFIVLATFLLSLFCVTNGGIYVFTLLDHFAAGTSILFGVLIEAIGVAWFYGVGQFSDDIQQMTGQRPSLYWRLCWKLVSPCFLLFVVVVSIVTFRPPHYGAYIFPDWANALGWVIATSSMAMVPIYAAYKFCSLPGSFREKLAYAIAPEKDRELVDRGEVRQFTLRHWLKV
Chain of Sodium-dependent serotonin transporter (P31645 whole entry): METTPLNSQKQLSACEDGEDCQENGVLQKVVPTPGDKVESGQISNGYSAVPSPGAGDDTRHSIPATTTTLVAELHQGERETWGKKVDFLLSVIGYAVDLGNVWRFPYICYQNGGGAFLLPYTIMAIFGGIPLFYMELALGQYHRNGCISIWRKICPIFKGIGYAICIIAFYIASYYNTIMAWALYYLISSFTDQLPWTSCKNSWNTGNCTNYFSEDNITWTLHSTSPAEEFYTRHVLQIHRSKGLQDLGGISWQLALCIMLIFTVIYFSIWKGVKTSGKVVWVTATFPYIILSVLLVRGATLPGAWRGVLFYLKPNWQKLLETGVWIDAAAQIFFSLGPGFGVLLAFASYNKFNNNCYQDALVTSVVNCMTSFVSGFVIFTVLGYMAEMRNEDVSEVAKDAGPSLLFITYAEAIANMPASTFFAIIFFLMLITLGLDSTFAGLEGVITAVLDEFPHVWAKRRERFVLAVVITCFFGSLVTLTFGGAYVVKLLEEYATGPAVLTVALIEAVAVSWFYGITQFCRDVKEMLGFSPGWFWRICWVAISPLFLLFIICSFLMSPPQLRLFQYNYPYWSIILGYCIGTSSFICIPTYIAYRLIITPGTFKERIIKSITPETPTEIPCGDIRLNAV

O=C(CCC(=O)OC[C@@H]1C2CCC(C[C@@H]1c1ccc(Cl)c(Cl)c1)S2)OC[C@@H]1C2CCC(C[C@@H]1c1ccc(Cl)c(Cl)c1)S2 was tested, and the IC50 [1] was 1540 nM and the IC50 [2] was 2200 nM.
Work on COC(=O)[C@@H]1C2CCC(C[C@@H]1c1ccc(Cl)c(Cl)c1)O2 (stereo not given in full) yielded an IC50 [1] of 3.3 nM and an IC50 [2] of 4.7 nM.
With CN1C2CCC1[C@@H](COC(=O)CCCCC(=O)OC[C@@H]1C3CCC(C[C@@H]1c1ccc(Cl)c(Cl)c1)N3C)[C@@H](c1ccc(Cl)c(Cl)c1)C2 the IC50 [1] was 28 nM and the IC50 [2] was 56 nM.
With COC(=O)[C@@H]1C2CCC(C[C@@H]1c1ccc(Cl)c(Cl)c1)N2C (stereo not given in full) the IC50 [2] was 2.5 nM.
COC(=O)[C@@H]1C2CCC(C[C@@H]1c1ccc(Cl)c(Cl)c1)S2 (stereo not given in full) showed an IC50 [1] of 2 nM and an IC50 [2] of 3 nM.
For CN1C2CCC1[C@@H](COC(=O)CCC(=O)OC[C@@H]1C3CCC(C[C@@H]1c1ccc(Cl)c(Cl)c1)N3C)[C@@H](c1ccc(Cl)c(Cl)c1)C2, the IC50 [1] was 12 nM and the IC50 [2] was 106 nM.
In the case of CCCCCCC(=O)OC[C@H]1[C@@H](c2ccc(Cl)c(Cl)c2)CC2CC[C@H]1N2C, the IC50 [1] is reported as 8 nM and the IC50 [2] is reported as 53 nM.
In the case of CN1C2CCC1[C@@H](COC(=O)CCCCCCCCC(=O)OC[C@@H]1C3CCC(C[C@@H]1c1ccc(Cl)c(Cl)c1)N3C)[C@@H](c1ccc(Cl)c(Cl)c1)C2, the IC50 [1] is reported as 31 nM and the IC50 [2] is reported as 17 nM.
CN1C2CC[C@@H]1[C@@H](COC(=O)CCC(=O)OC[C@H]1[C@@H](c3ccc(Cl)c(Cl)c3)CC3CC[C@H]1O3)[C@@H](c1ccc(Cl)c(Cl)c1)C2 gave an IC50 [1] of 67 nM and an IC50 [2] of 405 nM.
With CN1C2CC[C@@H]1[C@@H](COC(=O)CCC(=O)OC[C@@H]1C3CCC(C[C@@H]1c1ccc(Cl)c(Cl)c1)S3)[C@@H](c1ccc(Cl)c(Cl)c1)C2 the IC50 [1] was 55 nM and the IC50 [2] was 593 nM.
Molecule O=C(CCC(=O)OC[C@@H]1C2CCC(C[C@@H]1c1ccc(Cl)c(Cl)c1)S2)OC[C@@H]1C2CCC(C[C@@H]1c1ccc(Cl)c(Cl)c1)O2 (stereo not given in full) has an IC50 [1] of 2960 nM and an IC50 [2] of 992 nM.
Work on CN1C2CCC1[C@@H](COC(=O)CCCCCCC(=O)OC[C@@H]1C3CCC(C[C@@H]1c1ccc(Cl)c(Cl)c1)N3C)[C@@H](c1ccc(Cl)c(Cl)c1)C2 yielded an IC50 [1] of 11 nM and an IC50 [2] of 31 nM.
CN1C2CCC1[C@@H](COC(=O)CCCCCCCCCCC(=O)OC[C@@H]1C3CCC(C[C@@H]1c1ccc(Cl)c(Cl)c1)N3C)[C@@H](c1ccc(Cl)c(Cl)c1)C2 showed an IC50 [1] of 115 nM and an IC50 [2] of 140 nM.
